Values joined by “and” are separate entries in the source; they are usually repeats but may differ in a detail not shown here. Equal entries are not always repeated.
Experiments:
lymphocyte count = settings: associated with decreasing lymph node size; cited from earlier work
[1] = test system: patients with relapsed lymphoma or CLL; experiment: Toxicity of cycle 1 UCN-01 alone; format: in vivo, human
[2] = Plasma UCN-01 pharmacokinetics; format: in vivo, human
[3] = test system: absolute lymphocyte count (ALC); experiment: Absolute lymphocyte count after UCN-01; format: in vivo, human
Neoplastic B cells = experiment: In vivo apoptosis by annexin V-FITC flow cytometry of peripheral blood; design: species or system human; settings: for Peak value of apoptosis (annexin V-positive cells): CLL patient; for apoptotic B cells positive for CD19 and annexin V: time point not stated
Method in brief: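 Peripheral blood was stained within 12 h of collection. Erythrocytes were lysed (150 mM NH4Cl, 10 mM KHCO3, 0.1 mM EDTA; 10 min, room temperature), spun 500 × g for 15 min and washed twice in PBS/0.1% NaN3. Cells were co-stained 30 min with annexin V-FITC plus tumour-marker antibodies (CD19, CD5 for CLL). Four-colour flow, ≥5000 lymphocytes per tube. Controls were thawed lymphocytes (positive) and fresh whole blood (negative).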

[4] = test system: patients with refractory neoplasms; settings: cited from earlier work
[5] = test system: patients with refractory solid tumors; settings: 24 patients; cited from earlier work
[6] = cycle 1 UCN-01 alone, n (%) of 18 patients
[7] = human, plasma, iv, 45 mg/m^2/day
[8] = median, n=15, cycle 1, 72 h IV infusion at 45 mg/m^2/day

In the case of `CC[C@H](Nc1ncnc2[nH]cnc12)c1nc2cccc(F)c2c(=O)n1-c1ccccc1` [CAL-101], the “patients with an increase in lymphocyte count” value (lymphocyte count) is listed as 60%.
In the case of `CN[C@@H]1C[C@H]2O[C@@](C)([C@@H]1OC)n1c3ccccc3c3c4c(c5c6ccccc6n2c5c31)C(=O)N[C@@H]4O` [UCN-01, 7-hydroxystaurosporine], the “grade 4 hyperuricemia, patients” value ([1]; among the three patients with tumor lysis syndrome) is reported as “three”, the “Single episodes of grade 2 toxicities” value ([1]; cycle 1 UCN-01 alone) is reported as “an elevated bicarbonate level, circulation cardiac-other, constipation, an elevated CPK, depression, dyspepsia, pruritus, and taste disturbance” and the “grade 3 toxicities that occurred one time during cycle 1” value ([1]; cycle 1 UCN-01 alone) is reported as “isolated elevated SGPT and one episode of febrile neutropenia”. For the same compound, the “Amylase, grade 2 or 3 toxicity” value [1, 6] was 2(11%), the “Creatinine, grade 2 or 3 toxicity” value [1, 6] was 4(22%) and the “Headache, grade 2 or 3 toxicity” value [1, 6] was 8(44%). For the same compound, the “Hemoglobin, grade 2 or 3 toxicity” value [1, 6] was 6(33%), the “Hyperglycemia, grade 2 or 3 toxicity” value [1, 6] was 12(67%) and the “Hypermagnesemia, grade 2 or 3 toxicity” value [1, 6] was 3(16%). For the same compound, the “Hypoalbuminemia, grade 2 or 3 toxicity” value [1, 6] was 2(11%), the “Hypocalcemia, grade 2 or 3 toxicity” value [1, 6] was 6(33%) and the “Hyponatremia, grade 2 or 3 toxicity” value [1, 6] was 2(11%). For the same compound, the “Hypoxia, grade 2 or 3 toxicity” value [1, 6] was 6(33%), the “Inf w/o neut (infection without neutropenia), grade 2 or 3 toxicity” value [1, 6] was 2(11%) and the “Leukopenia, grade 2 or 3 toxicity” value [1, 6] was 3(16%). For the same compound, the “Lymphopenia, grade 2 or 3 toxicity” value [1, 6] was 5(27%), the “Myalgia, grade 2 or 3 toxicity” value [1, 6] was 2(11%) and the “Nausea, grade 2 or 3 toxicity” value [1, 6] was 8(44%). The “Neutropenia, grade 2 or 3 toxicity” value [1, 6] was 4(22%), the “Rash/desquamation, grade 2 or 3 toxicity” value [1, 6] was 2(11%) and the “SGOT (AST), grade 2 or 3 toxicity” value [1, 6] was 3(16%). The “Stomatitis, grade 2 or 3 toxicity” value [1, 6] was 3(16%), the “Sup/vnt arrh (supraventricular arrhythmia), grade 2 or 3 toxicity” value [1, 6] was 2(11%) and the “Trans prbcs (transfused packed red blood cells), grade 2 or 3 toxicity” value [1, 6] was 3(16%). For the same compound, the “Tumor lysis, grade 2 or 3 toxicity” value [1, 6] was 3(16%), the “Vomiting, grade 2 or 3 toxicity” value [1, 6] was 4(22%) and the “tumor lysis syndrome (grade 3, CTCAE v2), patients” value ([1]; in vivo) was “Three”. For the same compound, the “Hypocalcemia (grade 2), patients” value ([1]; six patients) was 33%, the creatinine peak ([1]; tumor lysis patients with renal dysfunction) was 2.1 mg/dL and the “serum blood urea nitrogen [BUN] peak” value ([1]; two tumor lysis patients with renal dysfunction) was 66 mg/dL and 40 mg/dL. The “difference in UCN-01 CLtot between cycle 1 (without FAMP) and cycle 2 (with FAMP)” value ([2]; five evaluable patients, paired t-test p = 0.27) was “no intra-individual difference”, the Vd ([2]; human, plasma, intravenous, 45 mg/m^2/day) was 3 to 18 L and the AUC(0-inf) [2, 7] was 7260 µg·h/mL. For the same compound, the Cmax [2, 7] was 16700 ng/mL, the VλZ [2, 8] was 7.4 L and the “t1/2 (terminal)” value [2, 8] was 15.02 days. The “day of peak lymphocytosis” value ([3]; cycle 1) was no more than 4 days, the “increase in the absolute lymphocyte count (ALC)” value ([3]; first three of four patients with CLL, first cycle of UCN-01 alone) was 2.0–2.7 fold and the “patients with lymphocytosis following UCN-01” value ([3]; in vivo) was 15 of 18. For the same compound, the “Peak value of apoptosis (annexin V-positive cells)” value (Neoplastic B cells; day 4 of cycle 1) was 15%, the “Peak value of apoptosis (annexin V-positive cells)” value (Neoplastic B cells; day 28 of cycle 1) was 8% and the “apoptotic B cells positive for CD19 and annexin V” value (“apoptotic B cells positive” for short) (Neoplastic B cells; patient 10, Figure 2 (B), low level) was 2.6%. For the same compound, the “apoptotic B cells positive” value (Neoplastic B cells; patient 17, Figure 2 (C), low level) was 3.8%, the “apoptotic B cells positive” value (Neoplastic B cells; patient 17, Figure 2 (E), high level) was 38.9% and the “MTD / recommended phase II dose” value ([4]; 3-day infusion) was 42.5 mg/m^2/day. The “grade 4 hyperglycemia, patients” value ([4]; 42.5 dose level, complicated by steroids) was 1/9, the significant hematopoietic toxicity [4] was “None of the patients had significant hematopoietic toxicity” and the “dose level at which DLT (> grade 3) occurred” value ([4]; nausea/vomiting, hyperglycemia, transient hypoxia) was 53 mg/m^2/ day. For the same compound, the objective responses [5] was “no objective responses” and the toxicities noted [5] was “grade 1–2 nausea, vomiting, hyperglycemia, and hypotension”.

Reference: article PMC6387680 (Leukemia & lymphoma, 2011)
